The source of these data is ChEMBL document CHEMBL1130067, “Pyridazinodiazepines as a high-affinity, P2-P3 peptidomimetic class of interleukin-1 beta-converting enzyme inhibitor” (J Med Chem, 1997).

Peptide text beside a SMILES is read from it. * marks the point of attachment. Cbz = O=C(OCc1ccccc1)*

The target in the first assay is T1, Caspase-1 (Homo sapiens) (UniProt P29466).
T1 sequence (whole entry): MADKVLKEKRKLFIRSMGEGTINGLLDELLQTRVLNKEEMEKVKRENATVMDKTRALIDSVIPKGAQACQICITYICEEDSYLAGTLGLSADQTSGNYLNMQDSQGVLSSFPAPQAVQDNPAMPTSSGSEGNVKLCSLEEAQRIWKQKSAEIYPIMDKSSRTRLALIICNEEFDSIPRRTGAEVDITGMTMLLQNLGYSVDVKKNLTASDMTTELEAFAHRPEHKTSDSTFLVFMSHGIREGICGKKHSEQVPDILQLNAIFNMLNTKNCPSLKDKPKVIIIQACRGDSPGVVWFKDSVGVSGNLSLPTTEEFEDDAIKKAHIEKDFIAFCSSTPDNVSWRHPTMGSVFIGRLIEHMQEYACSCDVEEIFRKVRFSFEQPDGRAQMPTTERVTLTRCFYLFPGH
The assay is described as follows: Second order rate constants were tested for inhibition of IL-1 beta converting enzyme (ICE). In a few lines:
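Fluorogenic progress-curve assay: ICE in 10 mM HEPES pH 7.5, 25% glycerol, 1 mM DTT, with 10 µM Suc-Tyr-Val-Ala-Asp-AMC; read at 37 °C over 30 min. Inactivation rates are taken from nonlinear progress curves by the Tian–Tsou method, giving second-order rate constants. Determinations are in triplicate, standard error <10%.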
In turn, `CC(C)[C@H](NC(=O)OCc1ccccc1)C(=O)N[C@@H](C)C(=O)N[C@@H](CC(=O)O)C(=O)COC(=O)c1c(Cl)cccc1Cl` gave a K obs / 1 of 432000 M⁻¹ s⁻¹.

In turn, `CN1CCN(Cc2ccc(C(=O)N[C@H]3CCC(=O)N4CCC[C@@H](C(=O)N[C@@H](CC(=O)O)C(=O)COC(=O)c5c(Cl)cccc5Cl)N4C3=O)cc2)CC1` had a K obs / 1 of 210000 M⁻¹ s⁻¹.

`CC(C)[C@H](NC(=O)c1ccc(CN2CCN(C)CC2)cc1)C(=O)N[C@@H](C)C(=O)N[C@@H](CC(=O)O)C(=O)COc1cc(C(F)(F)F)nn1-c1ccc(Cl)cc1` displayed a K obs / 1 of 200000 M⁻¹ s⁻¹.

As for `O=C(O)C[C@H](NC(=O)CN1C(=O)[C@@H](NC(=O)OCc2ccccc2)COc2ccccc21)C(=O)COc1cc(C(F)(F)F)nn1-c1ccc(Cl)cc1`, the K obs / 1 was found to be 114000 M⁻¹ s⁻¹.

Compound `CSc1ccc(C(=O)Nc2cnc(-c3ccc(F)cc3)n(CC(=O)N[C@@H](CC(=O)O)C(=O)COc3cc(C(F)(F)F)nn3-c3ccc(Cl)cc3)c2=O)cc1` returned a K obs / 1 of 110000 M⁻¹ s⁻¹.

In the case of `O=C(O)C[C@H](NC(=O)[C@@H]1CCCN2C(=O)CC[C@H](NC(=O)c3ccc(CN4CCOCC4)cc3)C(=O)N12)C(=O)COC(=O)c1c(Cl)cccc1Cl`, the K obs / 1 is 425000 M⁻¹ s⁻¹.

Compound `O=C(O)C[C@H](NC(=O)CN1C(=O)[C@@H](NC(=O)OCc2ccccc2)COc2ccccc21)C(=O)COC(=O)c1c(Cl)cccc1Cl` had a K obs / 1 of 44000 M⁻¹ s⁻¹.

As for `O=C(O)C[C@H](NC(=O)Cn1c(-c2ccc(F)cc2)ncc(NC(=O)OCc2ccccc2)c1=O)C(=O)COc1cc(C(F)(F)F)nn1-c1ccc(Cl)cc1`, the K obs / 1 was determined as 310000 M⁻¹ s⁻¹.

Take `O=C(O)CCCc1ccc(C(=O)N[C@H]2CCC(=O)N3CCC[C@@H](C(=O)N[C@@H](CC(=O)O)C(=O)COc4cc(C(F)(F)F)nn4-c4ccc(Cl)cc4)N3C2=O)cc1`: the K obs / 1 is 800000 M⁻¹ s⁻¹.

Consider `O=C(O)C[C@H](NC(=O)[C@@H]1CCCN2C(=O)CC[C@H](NC(=O)OCc3ccccc3)C(=O)N12)C(=O)COc1cc(C(F)(F)F)nn1-c1ccc(Cl)cc1`, for which the K obs / 1 is 437000 M⁻¹ s⁻¹.

As to `O=C(O)CSc1ccc(C(=O)N[C@H]2CCC(=O)N3CCC[C@@H](C(=O)N[C@@H](CC(=O)O)C(=O)COc4cc(C(F)(F)F)nn4-c4ccc(Cl)cc4)N3C2=O)cc1`, the K obs / 1 was 1.22e+06 M⁻¹ s⁻¹.

`CC(C)[C@H](NC(=O)OCc1ccccc1)C(=O)N[C@@H](C)C(=O)N[C@@H](CC(=O)O)C(=O)COc1cc(C(F)(F)F)nn1-c1ccc(Cl)cc1` returned a K obs / 1 of 340000 M⁻¹ s⁻¹.

With `C[C@@H](C(=O)N[C@@H](CC(=O)O)C(=O)COc1cc(C(F)(F)F)nn1-c1ccccc1)N1CC[C@H](NC(=O)OCc2ccccc2)C1=O`, the K obs / 1 was determined as 31800 M⁻¹ s⁻¹.

`CN(C)Cc1ccc(C(=O)N[C@H]2CCC(=O)N3CCC[C@@H](C(=O)N[C@@H](CC(=O)O)C(=O)COc4cc(C(F)(F)F)nn4-c4ccc(Cl)cc4)N3C2=O)cc1` displayed a K obs / 1 of 162000 M⁻¹ s⁻¹.

For the compound `O=C(O)C[C@H](NC(=O)[C@@H]1CCCN2C(=O)CC[C@H](NC(=O)OCc3ccccc3)C(=O)N12)C(=O)COc1cc(C(F)(F)F)nn1-c1ccccc1`, the K obs / 1 worked out at 413000 M⁻¹ s⁻¹.

Regarding `O=C(O)C[C@H](NC(=O)Cn1c(-c2ccc(F)cc2)ncc(NC(=O)OCc2ccccc2)c1=O)C(=O)COC(=O)c1c(Cl)cccc1Cl`, the K obs / 1 came out at 268000 M⁻¹ s⁻¹.

With `CSc1ccc(C(=O)N[C@H](C(=O)N[C@@H](C)C(=O)N[C@@H](CC(=O)O)C(=O)COc2cc(C(F)(F)F)nn2-c2ccccc2)C(C)C)cc1`, the K obs / 1 came to 800000 M⁻¹ s⁻¹.

In the case of `O=C(O)C[C@H](NC(=O)[C@@H]1CS[C@H]2CC[C@H](NC(=O)OCc3ccccc3)C(=O)N21)C(=O)COc1cc(C(F)(F)F)nn1-c1ccccc1`, the K obs / 1 came out at 42000 M⁻¹ s⁻¹.

Compound `Cc1nccn1Cc1ccc(C(=O)N[C@H]2CCC(=O)N3CCC[C@@H](C(=O)N[C@@H](CC(=O)O)C(=O)COC(=O)c4c(Cl)cccc4Cl)N3C2=O)cc1` returned a K obs / 1 of 340000 M⁻¹ s⁻¹.

In turn, `O=C(O)C[C@H](NC(=O)[C@@H]1CCCN2C(=O)CC[C@H](NC(=O)OCc3ccccc3)C(=O)N12)C(=O)COC(=O)c1c(Cl)cccc1Cl` registered a K obs / 1 of 572000 M⁻¹ s⁻¹.

The compound `CC(C)[C@H](NC(=O)c1ccc(CN2CCOCC2)cc1)C(=O)N[C@@H](C)C(=O)N[C@@H](CC(=O)O)C(=O)COc1cc(C(F)(F)F)nn1-c1ccccc1` showed a K obs / 1 of 186000 M⁻¹ s⁻¹.

A further assay is filed under the species Homo sapiens. The assay is described as follows: Inhibitory concentration against IL1-beta production in human monocytes. It is filed as functional.
Consider `O=C[C@H](CC(=O)O)NC(=O)[C@@H]1CCCN2C(=O)CC[C@H](NC(=O)c3ccccc3)C(=O)N12`, for which the IC50 was 1 µM.

The next assay concerns the target T2, Caspase-1 (Homo sapiens, UniProt P29466).
T2 sequence (P29466 whole entry): T1 sequence (whole entry)
Nature of the assay: Reversible Inhibition constants against IL-1 beta converting enzyme (ICE). In outline: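 Fluorescence progress curves are recorded at 37 °C over 30 min. Ki for reversible inhibitors is derived by a method from a cited reference. Determinations are in triplicate, standard error <10%.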
Take `O=C[C@H](CC(=O)O)NC(=O)[C@@H]1CCCN2C(=O)CC[C@H](NC(=O)OCc3ccccc3)C(=O)N12`: the affinity corresponds to a Ki of 0.025 µM.

The compound `O=C[C@H](CC(=O)O)NC(=O)[C@@H]1CCCN2C(=O)CC[C@H](NC(=O)c3ccc(OCC(=O)O)cc3)C(=O)N12` returned a Ki of 0.001 µM.

Consider `O=C[C@H](CC(=O)O)NC(=O)[C@@H]1CCCN2C(=O)CC[C@H](NC(=O)c3ccccc3)C(=O)N12`, for which the inhibition constant Ki was found to be 0.005 µM.

The compound `CC(C)[C@H](NC(=O)OCc1ccccc1)C(=O)N[C@@H](C)C(=O)N[C@@H](CC(=O)O)C(=O)O` (Cbz-Val-Ala-Asp-OH) displayed a Ki of 0.015 µM.
